Source: PMC3859345 (Science translational medicine, 2013)
“Also recorded” adds a separate entry of the source. Where no end group is shown, it is not given here. The star is where a group is joined. FITC = O=C1OC2(c3ccc(O)cc3Oc3cc(O)ccc32)c2ccc(NC(=S)*)cc21; Ahx = NCCCCCC(=O)O

Experiments:
[1] = Fluorescence emission spectra; type: physicochemical; details: 100 μM in PBS, 471 nm excitation
[2] = Stability testing of lyophilized powder; type: physicochemical; details: −20°C
Procedure, shortened: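 GMP-synthesized FITC-peptide aliquoted into amber vials crimp-sealed with septa and stored at −20°C. Monitored by appearance (colour), HPLC and mass spectrometry over 3 years.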

H460 cells [3] = assay: Binding affinity; parameters: species or system human; details: read-out: apparent dissociation constant (kd); ASY*-FITC to H460 cells; averages from 3 independent experiments; least squares fit
Procedure, shortened: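 Human H460 lung adenocarcinoma cells were grown as adherent monolayers in DMEM with 10% FBS and 100 U/ml penicillin/streptomycin at 37°C, 5% CO2. They were incubated with FITC-labeled test peptide, and the apparent dissociation constant was derived from cell-bound fluorescence. Values are averages of 3 independent experiments.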

H460 cells [4] = assay: Binding kinetics; parameters: species or system human; details: ASY*-FITC to H460 cells; least squares fit
Procedure, shortened: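 H460 lung adenocarcinoma cells grown as adherent monolayers in DMEM with 10% FBS and 100 U/ml penicillin/streptomycin at 37°C, 5% CO2. Association time constant k determined for FITC-labelled peptide binding to these cells.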

adenocarcinoma cells = assay: Flow cytometry, adenocarcinoma cells; type: binding, human; details: for mean intensity of controls lower than that for ASY*-FITC: flow cytometry, relative to ASY*-FITC
Procedure, shortened: (§1)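 Adenocarcinoma and non-neoplastic Q-hTERT cells, grown as adherent monolayers at 37°C, 5% CO2, incubated with FITC-labelled peptide, with FITC-labelled control peptides (including a scrambled sequence), or left unstained. Mean fluorescence intensity measured by flow cytometry.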

Q-hTERT cells [5] = assay: Flow cytometry, Q-hTERT cells; type: binding, human
Procedure, shortened: as §1

[6] = test system: H460 adenocarcinoma cells; assay: Confocal fluorescence microscopy, H460; type: binding, human
Procedure, shortened: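 Adherent H460 cultures (DMEM, 10% FBS, P/S, 37°C, 5% CO2) were incubated with FITC-labeled test peptide and examined by confocal fluorescence microscopy for plasma-membrane labeling. Non-neoplastic Q-hTERT Barrett's cells, grown in keratinocyte serum-free medium with 50 μg/ml bovine pituitary extract and 0.005 μg/ml EGF, were the control line.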

[7] = test system: FLO1 adenocarcinoma cells; assay: Confocal fluorescence microscopy, FLO1; type: binding, human
Procedure, shortened: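 FLO1 esophageal adenocarcinoma cells cultured as adherent monolayers in DMEM with 10% FBS, penicillin/streptomycin and 5 μg/ml plasmocin at 37°C, 5% CO2. Plasma-membrane binding of FITC-labelled peptide assessed by confocal fluorescence microscopy.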

[8] = test system: OE33 adenocarcinoma cells; assay: Confocal fluorescence microscopy, OE33; type: binding, human
Procedure, shortened: (§2)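 Adherent OE19 and OE33 esophageal carcinoma monolayers maintained at 37°C, 5% CO2 in RPMI-1640 with 10% FBS, penicillin/streptomycin and 5 μg/ml plasmocin. FITC-labelled peptide binding to the plasma membrane examined by confocal fluorescence microscopy.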

[9] = test system: OE19 adenocarcinoma cells; assay: Confocal fluorescence microscopy, OE19; type: binding, human
Procedure, shortened: as §2

Q-hTERT cells [10] = assay: Confocal fluorescence microscopy, Q-hTERT; type: binding, human; details: Q-hTERT BE cells
Procedure, shortened: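 Non-neoplastic Q-hTERT Barrett's cells kept in keratinocyte serum-free medium with 50 μg/ml bovine pituitary extract, 0.005 μg/ml recombinant human EGF and penicillin/streptomycin, as adherent monolayers at 37°C, 5% CO2. Binding of FITC-labelled peptide checked by confocal fluorescence microscopy.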

[11] = test system: human esophageal mucosa (squamous, BE, HGD, EAC); assay: Ex vivo fluorescence stereomicroscopy of resected esophageal specimens; type: binding; details: 1 mm^2 regions, 12 EMR specimens
[12] = test system: Barrett's neoplasia (HGD/EAC); assay: Confocal endomicroscopy in vivo after topical peptide administration; parameters: species or system human
human subjects [13] = details: in vivo
human subjects [14] = assay: Peptide safety in humans
[15] = test system: H460, FLO1, OE33, and OE19 adenocarcinoma cells; assay: Confocal fluorescence microscopy, control peptides; type: binding, human; details: compared with ASY*-FITC
[16] = test system: human H460 adenocarcinoma cells; assay: Phage display biopanning, phage count / pfu binding to H460 cells; details: pfu counts
H460 cells [17] = assay: Competitive binding with ASY*-FITC on H460 cells; parameters: species or system human; details: unlabeled competitor 100 to 1000 μM (GGG* control at concentrations up to 1000 μM, P>0.05, unpaired t-test)
ovarian cancer = details: topical administration, mouse model of ovarian cancer; cited from earlier work

ASYNYDA [ASY*-FITC]
peak emission [1]: 519 nm | purity on HPLC at end of stability testing ([2]; 36 months, initial 97%): 95% | change in purity on HPLC ([2]; over 36 months (97% to 95%)): ~ 2% | Kd (H460 cells [3]): 32 nM | apparent association rate constant (k) (H460 cells [4]): 0.2 min⁻¹ | binding on flow cytometry (in words) (adenocarcinoma cells; compared with control peptides): stronger binding to the adenocarcinoma cells | difference between ASY*-FITC and control peptides on binding to Q-hTERT cells (Q-hTERT cells [5]): No difference | binding to plasma membrane (confocal), H460 [6]: binding of ASY*-FITC to the plasma membrane | binding to plasma membrane (confocal), FLO1 [7]: binding of ASY*-FITC to the plasma membrane; also recorded: specific binding | binding to plasma membrane (confocal), OE33 [8]: binding of ASY*-FITC to the plasma membrane; also recorded: specific binding | binding to plasma membrane (confocal), OE19 [9]: binding of ASY*-FITC to the plasma membrane; also recorded: specific binding | binding to Q-hTERT cells (Q-hTERT cells [10]): did not bind to Q-hTERT cells | mean fluorescence intensities for HGD and EAC versus non-dysplastic BE and squamous [11]: significantly greater than non-dysplastic BE and squamous | greater fluorescence intensity for HGD/EAC (neoplasia) than for BE and squamous ([12]; 25 human subjects, topical 5 ml of 100 μM, 5 min incubation): 3.8 fold | in vivo binding, HGD and EAC ([12]; HGD and EAC crypts, confocal endomicroscopy): specific peptide binding to neoplastic crypts | specificity for HGD/EAC ([12]; T/B ratio threshold 4.2, 95% CI: 85%–100%, 25 human subjects): 97% | in vivo binding, squamous epithelium ([12]; normal squamous epithelium, confocal endomicroscopy): no peptide binding | onset of binding ([12]; topical administration): ~ 5 minutes | mean post/pre-EMR WBC ratio at 24 hours (human subjects [13]): 1.7±0.4 | post/pre-EMR WBC ratio without peptide compared with peptide and EMR (human subjects [13]): not significantly different | mean WBC count ratio by day 5 (human subjects [14]; 14 out of 21 patients with leukocytosis resolved, SD, P<0.01, Mann Whitney test): 1.1±0.2 | mean white blood cell (WBC) count at 24 hours (human subjects [14]; 21 patients with EMR, baseline 7.0×10^3, P<0.01, unpaired t-test, transient): 11.1×10^3 | safety of topical application (in words) (human subjects [14]; BE patients, topical): safe and effective | patients with leukocytosis resolved by day 5 (human subjects [14]; after EMR with peptide, remaining 7 patients after day 5): 14 out of 21 | urinalyses (human subjects [14]; all 25 patients, baseline and post-procedure): within normal limits | relation of adverse events to the peptide (human subjects [14]; all adverse events, clinical study): unlikely to have been related to the peptide | toxicity attributed to the peptide (human subjects [14]; animal and patient studies): No toxicity was attributed to the peptide

O=C1OC2(c3ccc(O)cc3Oc3cc(O)ccc32)c2ccc(N=C=S)cc21 [FITC, reference compound]
peak emission [1]: 519 nm

GGGAGGGAGGGK-FITC
mean intensity of controls lower than that for ASY*-FITC (adenocarcinoma cells): < 3 fold | difference between ASY*-FITC and control peptides on binding to Q-hTERT cells (Q-hTERT cells [5]): No difference | fluorescence signal of control peptides [15]: Significantly less signal

AADYYSN-GGGSK-FITC
mean intensity of controls lower than that for ASY*-FITC (adenocarcinoma cells): < 3 fold | difference between ASY*-FITC and control peptides on binding to Q-hTERT cells (Q-hTERT cells [5]): No difference | fluorescence signal of control peptides [15]: Significantly less signal

ASYNYDA [ASYNYDA phage]
greater binding for H460 than for Q-hTERT cells ([16]; H460 vs Q-hTERT BE cells): 5.3 fold | greater binding for H460 cells in comparison to wild-type (WT)-phage ([16]; vs WT-phage (no peptides expressed)): > 10 fold

GGGAGGGAGGGK
inhibition of ASY*-FITC binding (fluorescence intensity) (H460 cells [17]): No significant reduction in fluorescence intensity

MNDPIPQ-GGGSK-FITC
mean intensity of controls lower than that for ASY*-FITC (adenocarcinoma cells): < 3 fold | difference between ASY*-FITC and control peptides on binding to Q-hTERT cells (Q-hTERT cells [5]): No difference | fluorescence signal of control peptides [15]: Significantly less signal

γ-glutamyl hydroxymethyl rhodamine green
time to fluorescence activation (ovarian cancer): ~ 1 minute

{FITC-Ahx}-ASYNYDA
mean intensity of controls lower than that for ASY*-FITC (adenocarcinoma cells): < 3 fold | difference between ASY*-FITC and control peptides on binding to Q-hTERT cells (Q-hTERT cells [5]): No difference | fluorescence signal of control peptides [15]: Significantly less signal
